The test system of one experiment is DU-145. Briefly: Antiproliferative activity against human DU145 cells after 48 hrs by resazurin dye reduction assay. Format: functional, cell-based. Particulars: DU-145, 48 h. An outline of the steps: (§1)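 Cells (human fibroblast primary culture, or PC3, DU145 or PA1 cancer lines) were kept as monolayers in Glutamax MEM with Earle's salts, 10% FCS, pyruvate, nonessential amino acids and gentamicin, at 37 °C in 5% CO2. 5×10^3 cells/well adhered for 16 h, then had 48 h continuous drug exposure (20 mM DMSO stock). Resazurin 25 µg/mL for 1 h; fluorescence ex 530/em 590 nm. IC50 from blank-corrected concentration–survival curves versus control wells.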
(In general: Resazurin is reduced to fluorescent resorufin, in cell work by metabolically active cells.)

The next experiment deals with PA-1. Briefly: Antiproliferative activity against human PA1 cells after 48 hrs by resazurin dye reduction assay. Format: functional, cell-based. Particulars: PA-1, 48 h. An outline of the steps: as §1
Another experiment relates to PC-3. Briefly: Antiproliferative activity against human PC3 cells after 48 hrs by resazurin dye reduction assay. Format: functional, cell-based. The note with it: PC-3, 48 h. An outline of the steps:
as §1

Experiment [1] can be described thus: Antiproliferative activity against human fibroblasts after 48 hrs by resazurin dye reduction assay. The experiment is classed as cell-based. The note with it: Fibroblast. An outline of the steps: as §1

In general, IC50 refers to the concentration that inhibits the measured activity by half. Lower therefore signals inhibition by little substance. Turning to `O=Cc1c[nH]c2c1ccc1c3ccccc3[nH]c12`, the IC50 in the experiment with DU-145 amounted to 26 µM; with PA-1, 4.5 µM; with PC-3, 9.5 µM; in experiment [1] it was 21 µM.

(Values after ChEMBL document CHEMBL1154186, “Synthesis, kinase inhibitory potencies, and in vitro antiproliferative evaluation of new Pim kinase inhibitors” (J Med Chem, 2009).)
